# Measured values as given in ChEMBL document CHEMBL4680335, “Synthesis, anticancer and antimicrobial evaluation of new benzofuran based derivatives: PI3K inhibition, quorum sensing and molecular modeling study” (Bioorg Med Chem, 2021).
# pIC50: −log10 of the molar value.
# Legend:
# HeLa = assay: Antiproliferative activity against human HeLa cells assessed as reduction in cell growth; type: functional, cell-based
# PC-3 = assay: Antiproliferative activity against human PC3 cells assessed as reduction in cell growth; type: functional, cell-based
# MCF7 [1] = assay: Antiproliferative activity against human MCF7 cells assessed as reduction in cell growth; type: functional, cell-based
# HepG2 = assay: Antiproliferative activity against human HepG2 cells assessed as reduction in cell growth; type: functional, cell-based
# Bacillus cereus [2] = assay: Antibacterial activity against Bacillus cereus UW85 assessed as diameter of zone inhibition at 5 mg/ml incubated for 24 hrs by agar plate diffusion method; type: functional; details: read-out: DIZ
# Procedure, shortened: (§1)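 Cup (well) agar diffusion in Mueller Hinton agar. Overnight MH broth culture diluted to 0.5 McFarland; 20 μL mixed into MH agar at 50 °C, poured into 9-cm plates. Wells cut with a cork borer and filled with 100 μL compound in DMSO (final 5 mg/mL). DMSO as negative control, ampicillin/clavulanic acid as reference. 37 °C, 24 h; inhibition zone diameter in mm.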
# Staphylococcus aureus [3] = assay: Antibacterial activity against Staphylococcus aureus ATCC 29213 assessed as reduction in bacterial growth incubated for 18 hrs by two-fold serial dilution method; type: functional
# Procedure, shortened: (§2)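 Broth microdilution per CLSI 2015. Selection: compounds active in agar diffusion. Twofold (1:1) dilutions in 0.1 ml MH broth; inoculum 5 × 10^6 CFU/ml diluted suspension. Ampicillin/clavulanic acid as positive control.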
# Staphylococcus aureus [4] = assay: Antibacterial activity against Staphylococcus aureus ATCC 29213 assessed as diameter of zone inhibition at 5 mg/ml incubated for 24 hrs by agar plate diffusion method; type: functional; details: read-out: DIZ; procedure, shortened: as §1
# Bacillus cereus [5] = assay: Antibacterial activity against Bacillus cereus UW85 assessed as reduction in bacterial growth incubated for 18 hrs by two-fold serial dilution method; type: functional; procedure, shortened: as §2
# Escherichia coli = assay: Antibacterial activity against Escherichia coli ATCC 12435 assessed as diameter of zone inhibition at 5 mg/ml incubated for 24 hrs by agar plate diffusion method; type: functional; details: read-out: DIZ; procedure, shortened: as §1
# Pseudomonas aeruginosa [6] = assay: Antibacterial activity against Pseudomonas aeruginosa PAO1 assessed as reduction in bacterial growth incubated for 18 hrs by two-fold serial dilution method; type: functional; procedure, shortened: as §2
# Candida albicans [7] = assay: Antifungal activity against Candida albicans CS35 assessed as reduction in fungal growth incubated for 18 hrs by two-fold serial dilution method; type: functional
# Procedure, shortened: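 Broth microdilution per CLSI M27-A3/M38-A2. Selection: compounds active in agar diffusion. Twofold (1:1) dilutions in 0.1 ml yeast peptone dextrose medium; fluconazole as positive control.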
# Candida albicans [8] = assay: Antifungal activity against Candida albicans CS35 assessed as diameter of zone inhibition at 5 mg/ml incubated for 24 hrs by agar plate diffusion method; type: functional; details: read-out: DIZ
# Procedure, shortened: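 Cup diffusion using Sabouraud's medium for C. albicans. 100 μL compound in DMSO (5 mg/mL) per well, DMSO as negative control, fluconazole as reference. 37 °C, 24 h; inhibition zone diameter in mm.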
# Pseudomonas aeruginosa [9] = assay: Antibacterial activity against Pseudomonas aeruginosa PAO1 assessed as diameter of zone inhibition at 5 mg/ml incubated for 24 hrs by agar plate diffusion method; type: functional; details: read-out: DIZ; procedure, shortened: as §1
# [10] = Safety index, ratio of IC50 for cytotoxicity against human WI-38 cells to IC50 for antiproliferative activity against human HeLa cells; type: toxicity, cell-based; details: WI-38 cells versus HeLa cells
# [11] = Inhibition of quorum sensing in Chromobacterium violaceum ATCC 12472 assessed as inhibition zone at 5 mg/ml incubated for 48 hrs by well diffusion method; type: functional; details: read-out: IZ
# Procedure, shortened: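 Chromobacterium violaceum ATCC 12472 grown in LB broth at 28 °C, 48 h. 50 μL inoculated into 5 ml soft LB agar and overlaid on LB agar plates. Wells received 100 μL compound in DMSO (5 mg/ml); DMSO as negative control. 28 °C, 48 h. Growth-inhibition radius r1 and pigment-plus-growth radius r2 measured; QS inhibition = r2 − r1 (mm).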
# [12] = Safety index, ratio of IC50 for cytotoxicity against human WI-38 cells to IC50 for antiproliferative activity against human HepG2 cells; type: toxicity, cell-based; details: WI-38 cells versus HepG2 cells
# [13] = Safety index, ratio of IC50 for cytotoxicity against human WI-38 cells to IC50 for antiproliferative activity against human MCF7 cells; type: toxicity, cell-based; details: WI-38 cells versus MCF7 cells
# [14] = target: Phosphatidylinositol 4,5-bisphosphate 3-kinase catalytic subunit alpha isoform (Homo sapiens, UniProt P42336); assay: Inhibition of human PI3Kalpha by ELISA
# Chain of Phosphatidylinositol 4,5-bisphosphate 3-kinase catalytic subunit alpha isoform (P42336 whole entry, canonical isoform): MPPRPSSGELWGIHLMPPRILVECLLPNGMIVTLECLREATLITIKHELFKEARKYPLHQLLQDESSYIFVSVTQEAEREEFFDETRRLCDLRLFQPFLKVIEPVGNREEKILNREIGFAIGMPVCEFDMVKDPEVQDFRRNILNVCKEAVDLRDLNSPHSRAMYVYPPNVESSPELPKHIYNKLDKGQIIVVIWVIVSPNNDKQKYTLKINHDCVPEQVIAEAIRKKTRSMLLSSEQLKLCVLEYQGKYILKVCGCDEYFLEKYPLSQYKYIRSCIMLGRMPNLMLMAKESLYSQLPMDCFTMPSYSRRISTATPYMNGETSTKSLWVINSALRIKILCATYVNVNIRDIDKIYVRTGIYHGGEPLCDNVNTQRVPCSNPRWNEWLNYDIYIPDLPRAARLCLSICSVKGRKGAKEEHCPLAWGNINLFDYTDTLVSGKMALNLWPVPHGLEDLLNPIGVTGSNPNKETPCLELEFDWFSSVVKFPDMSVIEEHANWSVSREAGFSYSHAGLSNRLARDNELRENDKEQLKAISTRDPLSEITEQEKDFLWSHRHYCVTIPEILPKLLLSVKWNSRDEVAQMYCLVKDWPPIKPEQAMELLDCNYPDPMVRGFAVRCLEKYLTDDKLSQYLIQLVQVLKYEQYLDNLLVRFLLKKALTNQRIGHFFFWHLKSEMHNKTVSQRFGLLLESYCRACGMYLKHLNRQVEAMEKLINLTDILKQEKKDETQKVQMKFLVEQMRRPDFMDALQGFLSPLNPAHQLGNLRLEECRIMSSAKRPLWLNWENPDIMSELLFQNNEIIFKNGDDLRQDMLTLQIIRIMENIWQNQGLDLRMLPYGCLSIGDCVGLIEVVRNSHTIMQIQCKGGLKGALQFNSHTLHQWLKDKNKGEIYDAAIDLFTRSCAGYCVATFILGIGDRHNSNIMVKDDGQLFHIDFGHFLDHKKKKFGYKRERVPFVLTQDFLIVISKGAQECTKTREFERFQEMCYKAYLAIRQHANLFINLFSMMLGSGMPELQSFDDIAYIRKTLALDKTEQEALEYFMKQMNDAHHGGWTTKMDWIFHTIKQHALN
# Procedure, shortened: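 Human PI3Kα activity measured by ELISA in wells coated with a PI3K-specific antibody. Standard or test compound was added at room temperature and absorbance read. A log–log standard curve related absorbance to standard concentration. Percent inhibition was calculated against control, and IC50 was obtained from concentration/inhibition curves.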
# [15] = Safety index, ratio of IC50 for cytotoxicity against human WI-38 cells to IC50 for antiproliferative activity against human PC-3 cells; type: toxicity, cell-based; details: WI-38 cells versus PC-3 cells
# WI-38 = assay: Cytotoxicity against human WI38 cells by MTT assay; type: cell-based
# MCF7 [16] = assay: Induction of cell cycle arrest in human MCF7 cells assessed as accumulation at S phase at […] incubated for 24 hrs by propidium iodide staining based flow cytometry analysis (reference value: 36.26 %); type: functional; parameters: dose or concentration left out as unconfirmed
# MCF7 [17] = assay: Induction of apoptosis in human MCF7 cells assessed as necrotic cells at […] incubated for 24 hrs by Annexin V-FITC and propidium iodide staining based flow cytometry analysis (reference value: 1.21 %); type: functional; parameters: dose or concentration left out as unconfirmed
# MCF7 [18] = assay: Induction of apoptosis in human MCF7 cells assessed as late apoptotic cells at […] incubated for 24 hrs by Annexin V-FITC and propidium iodide staining based flow cytometry analysis (reference value: 0.15 %); type: functional; parameters: dose or concentration left out as unconfirmed
# MCF7 [19] = assay: Induction of apoptosis in human MCF7 cells assessed as early apoptotic cells at […] incubated for 24 hrs by Annexin V-FITC and propidium iodide staining based flow cytometry analysis (reference value: 0.42 %); type: functional; parameters: dose or concentration left out as unconfirmed
# MCF7 [20] = assay: Induction of cell cycle arrest in human MCF7 cells assessed as accumulation at G0-G1 phase at […] incubated for 24 hrs by propidium iodide staining based flow cytometry analysis (reference value: 53.89 %); type: functional; parameters: dose or concentration left out as unconfirmed
# MCF7 [21] = assay: Induction of apoptosis in human MCF7 cells assessed as accumulation at preG1 phase at […] incubated for 24 hrs by propidium iodide staining based flow cytometry analysis (reference value: 1.78 %); type: functional; parameters: dose or concentration left out as unconfirmed
# MCF7 [22] = assay: Induction of cell cycle arrest in human MCF7 cells assessed as accumulation at G2/M phase at […] incubated for 24 hrs by propidium iodide staining based flow cytometry analysis (reference value: 9.85 %); type: functional; parameters: dose or concentration left out as unconfirmed
compound,measurement,setting,value
C/C(=N\Nc1nc(-c2ccc(Cl)cc2)cs1)c1cc2ccccc2o1,pIC50,HeLa,4.57
same,pIC50,PC-3,4.42
same,pIC50,MCF7 [1],4.52
same,pIC50,HepG2,4.63
CC1(C)S[C@@H]2[C@H](NC(=O)[C@H](N)c3ccccc3)C(=O)N2[C@H]1C(=O)O [AMPICILLIN],zone of inhibition at 5000 µg/mL,Bacillus cereus [2],10 mm
same,MIC,Staphylococcus aureus [3],128 µg/mL
same,zone of inhibition at 5000 µg/mL,Staphylococcus aureus [4],6 mm
same,MIC,Bacillus cereus [5],128 µg/mL
same,zone of inhibition at 5000 µg/mL,Escherichia coli,10 mm
same,MIC,Pseudomonas aeruginosa [6],> 5000 µg/mL
O=CC(/N=N/c1ccc([N+](=O)[O-])cc1)=C(\O)c1cc2ccccc2o1,MIC,Candida albicans [7],256 µg/mL
same,pIC50,HeLa,4.42
same,pIC50,PC-3,4.30
same,pIC50,MCF7 [1],4.36
same,MIC,Staphylococcus aureus [3],8 µg/mL
same,zone of inhibition at 5000 µg/mL,Staphylococcus aureus [4],6 mm
same,pIC50,HepG2,4.45
same,zone of inhibition at 5000 µg/mL,Candida albicans [8],9 mm
same,zone of inhibition at 5000 µg/mL,Pseudomonas aeruginosa [9],10 mm
same,MIC,Pseudomonas aeruginosa [6],512 µg/mL
C/C(=N\Nc1nc(C)cs1)c1cc2ccccc2o1,MIC,Candida albicans [7],128 µg/mL
same,pIC50,PC-3,5.05
same,zone of inhibition at 5000 µg/mL,Bacillus cereus [2],11 mm
same,selectivity ratio,[10],4.94
same,pIC50,MCF7 [1],5.31
same,zone of inhibition at 5000 µg/mL,[11],7 mm
same,MIC,Staphylococcus aureus [3],64 µg/mL
same,selectivity ratio,[12],11.1
same,selectivity ratio,[13],9.06
same,pIC50,HepG2,5.40
same,zone of inhibition at 5000 µg/mL,Candida albicans [8],10 mm
same,pIC50,[14],4.69
same,MIC,Bacillus cereus [5],128 µg/mL
same,selectivity ratio,[15],4.93
same,pIC50,WI-38,4.35
COc1ccc(C(=O)CSC(=S)N/N=C(\C)c2cc3ccccc3o2)cc1,MIC,Candida albicans [7],256 µg/mL
same,pIC50,HeLa,4.33
same,pIC50,PC-3,4.13
same,pIC50,MCF7 [1],4.42
same,pIC50,HepG2,4.50
same,zone of inhibition at 5000 µg/mL,Candida albicans [8],5 mm
same,zone of inhibition at 5000 µg/mL,Pseudomonas aeruginosa [9],8 mm
same,MIC,Pseudomonas aeruginosa [6],512 µg/mL
COc1ccc(/N=N/C(C=O)=C(/O)c2cc3ccccc3o2)cc1,pIC50,PC-3,4.25
same,zone of inhibition at 5000 µg/mL,Bacillus cereus [2],5 mm
same,MIC,Staphylococcus aureus [3],128 µg/mL
same,zone of inhibition at 5000 µg/mL,Staphylococcus aureus [4],7 mm
same,pIC50,HepG2,4.38
same,MIC,Bacillus cereus [5],265 µg/mL
COc1ccc(-c2csc(N/N=C(\C)c3cc4ccccc4o3)n2)cc1,pIC50,HeLa,4.73
same,pIC50,PC-3,4.54
same,pIC50,MCF7 [1],4.72
same,zone of inhibition at 5000 µg/mL,[11],3 mm
same,pIC50,HepG2,4.80
C/C(=N\Nc1nc(-c2ccc(Br)cc2)cs1)c1cc2ccccc2o1,pIC50,HeLa,4.49
same,pIC50,PC-3,4.34
same,pIC50,MCF7 [1],4.48
same,pIC50,HepG2,4.56
C/C(=N\Nc1nc(-c2cc3ccccc3o2)cs1)c1cc2ccccc2o1,pIC50,HeLa,4.62
same,pIC50,PC-3,4.47
same,pIC50,MCF7 [1],4.59
same,zone of inhibition at 5000 µg/mL,[11],2 mm
same,pIC50,HepG2,4.67
C/C(=N\Nc1nc(-c2ccc(C)cc2)cs1)c1cc2ccccc2o1,pIC50,HeLa,4.84
same,pIC50,PC-3,4.67
same,pIC50,MCF7 [1],4.96
same,pIC50,HepG2,4.85
OC(Cn1cncn1)(Cn1cncn1)c1ccc(F)cc1F [FLUCONAZOLE],MIC,Candida albicans [7],256 µg/mL
same,zone of inhibition at 5000 µg/mL,Candida albicans [8],8 mm
CN(C)/C=C/C(=O)c1cc2ccccc2o1,MIC,Candida albicans [7],256 µg/mL
same,zone of inhibition at 5000 µg/mL,[11],5 mm
O=CC(/N=N/c1ccc(Cl)cc1)=C(\O)c1cc2ccccc2o1,pIC50,HeLa,4.42
same,pIC50,PC-3,4.29
same,zone of inhibition at 5000 µg/mL,Bacillus cereus [2],6 mm
same,MIC,Staphylococcus aureus [3],128 µg/mL
same,zone of inhibition at 5000 µg/mL,Staphylococcus aureus [4],9 mm
same,pIC50,HepG2,4.43
same,MIC,Bacillus cereus [5],256 µg/mL
C/C(=N\Nc1nc(-c2ccccc2)cs1)c1cc2ccccc2o1,pIC50,HeLa,4.93
same,pIC50,PC-3,4.78
same,Activity,MCF7 [16],29.57%
same,Activity,MCF7 [17],9.36%
same,selectivity ratio,[10],3.56
same,Activity,MCF7 [18],14.65%
same,Activity,MCF7 [19],5.92%
same,pIC50,MCF7 [1],5.07
same,selectivity ratio,[12],4.04
same,selectivity ratio,[13],4.91
same,pIC50,HepG2,4.99
same,Activity,MCF7 [20],39.61%
same,pIC50,[14],5.39
same,selectivity ratio,[15],2.49
same,pIC50,WI-38,4.38
same,Activity,MCF7 [21],29.93%
same,Activity,MCF7 [22],30.82%
CCOC(=O)Cc1csc(N/N=C(\C)c2cc3ccccc3o2)n1,pIC50,HeLa,5.03
same,pIC50,PC-3,4.88
same,Activity,MCF7 [16],33.71%
same,Activity,MCF7 [17],6.29%
same,selectivity ratio,[10],3.97
same,Activity,MCF7 [18],8.1%
same,Activity,MCF7 [19],3.27%
same,pIC50,MCF7 [1],5.18
same,zone of inhibition at 5000 µg/mL,[11],3 mm
same,selectivity ratio,[12],4.75
same,selectivity ratio,[13],5.61
same,Activity,MCF7 [20],43.95%
same,pIC50,[14],5.11
same,selectivity ratio,[15],2.8
same,pIC50,WI-38,4.43
same,Activity,MCF7 [21],17.66%
same,Activity,MCF7 [22],22.34%
CN1CCN(C(=S)Cc2cc3ccccc3o2)CC1,pIC50,PC-3,4.08
same,pIC50,MCF7 [1],4.13
same,pIC50,HepG2,4.19
Cc1ccc(/N=N/C(C=O)=C(/O)c2cc3ccccc3o2)cc1,pIC50,PC-3,4.21
same,pIC50,MCF7 [1],4.23
same,MIC,Staphylococcus aureus [3],128 µg/mL
same,zone of inhibition at 5000 µg/mL,Staphylococcus aureus [4],6 mm
same,pIC50,HepG2,4.33
same,MIC,Bacillus cereus [5],256 µg/mL
same,zone of inhibition at 5000 µg/mL,Pseudomonas aeruginosa [9],10 mm
same,MIC,Pseudomonas aeruginosa [6],512 µg/mL
